Screening data: PubChem, The Scripps Research Institute Molecular Screening Center
EBNA-1 inhibitor: EBNA-1 DNA-binding inhibitors, primary screen, biochemical, fluorescence polarization; inhibition, % at 14.8 µM; actives 0.34% (n = 300,000); AID 1950, 2009; in the data active = inhibition above about 28%
Fh CTSL1 inh: Fasciola hepatica cathepsin L1 inhibitors, primary screen, counter-screen for PFM18AAP inhibitor project, biochemical, QFRET, fluorogenic peptide substrate; recombinant F. hepatica cathepsin L1, Z-Leu-Arg-MCA fluorescence; inhibition, % at 5.96 µM; actives 0.49% (n = 300,000); AID 1906, 2009;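 active = inhibition above the mean of all tested compounds plus 3 SD, set per screening campaign, cut at about 17% in these data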;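 also: 0% = plate median of test compound wells and 100% = 1 µM Z-Phe-Ala-diazomethylketone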
ZTA DNA inh: counter-screen for EBNA-1 inhibitors: inhibitors of Epstein-Barr virus ZTA | inhibition, % at 11 µM | actives 0.15% (n = 320,000) | P03206 | ZTA-DNA binding, fluorescence polarization; in the data active = inhibition above about 33%
Target sequence (P03206 whole entry, looked up): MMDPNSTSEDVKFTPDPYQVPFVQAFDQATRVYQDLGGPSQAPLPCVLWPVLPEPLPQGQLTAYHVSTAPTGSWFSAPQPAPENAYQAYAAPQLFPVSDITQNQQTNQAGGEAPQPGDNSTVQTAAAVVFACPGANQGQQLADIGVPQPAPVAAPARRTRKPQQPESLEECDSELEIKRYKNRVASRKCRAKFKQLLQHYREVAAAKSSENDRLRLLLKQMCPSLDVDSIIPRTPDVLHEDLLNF
HCV NS3 hel inh: inhibitors of HCV NS3 helicase, primary screen, biochemical, Cy5 molecular beacon fluorescence; NS3 helicase DNA unwinding; inhibition, % at 10.9 µM; actives 0.56% (n = 290,000);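 active = inhibition above the mean of all tested compounds plus 3 SD, set per campaign, cut at about 35% in these data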;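 also: 0% = DMSO wells and 100% = thioflavine S control wells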
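Assay system: hepatitis C virus NS3 helicase domain fragment enzyme. Also added: annealed dual-labelled DNA beacon duplex, ATP-started. Timing: 1 h reaction at 25 °C, ATP-initiated. Technique: Cy5 fluorescence at 0 and 60 min, beacon hairpin quenching. Evaluation: % inhibition of unwinding. Replication: one well per compound.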
EBNA-1 confirm: EBNA-1 DNA-binding inhibitors, retest, confirmation, biochemical, fluorescence polarization, triplicate. shares compounds with EBNA-1 inhibitor. Recombinant EBNA-1 DBD, Cy5-DNA fluorescence polarization. inhibition, % at 14.8 µM. actives 35% (n = 830);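 active = mean inhibition across replicates above a set limit taken from the earlier primary screen, cut at about 28% in these data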;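 also: plate controls were EBNA-1 protein with DMSO for no effect and wells lacking EBNA-1 for full effect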
ZTA counter trip: EBV Zta DNA binding inhibitors, counter-screen for EBNA-1 inhibitor project, biochemical, fluorescence polarization, triplicate; inhibition, % at 11.1 µM; Zta-ZRE DNA binding, Cy5 fluorescence polarization; shares compounds with EBNA-1 inhibitor; 830 tested, under 10 active;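 active = mean inhibition over triplicates above a set limit taken from the primary EBNA-1 screen, cut at about 37% in these data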;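 also: purified full length Zta protein with Cy5 labeled ZRE DNA probe; 0% = Zta with DMSO and 100% = wells lacking Zta protein; inhibitors lower polarization by freeing the labeled DNA probe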
* hit, by the source's call; / = not tested or not shown. In the library only some 1.4% were active in any assay of this set; here they are far more common.

SMILES | EBNA-1 inhibitor | Fh CTSL1 inh | ZTA DNA inh | HCV NS3 hel inh | EBNA-1 confirm | ZTA counter trip
Nc1c(C(=O)Nc2ccc3c(c2)OCCO3)nnn1Cc1cccc(Br)c1 | 36* | 3 | -1 | / | 30* | 1
CCC1=Nc2cc(C(=O)NCc3ccco3)ccc2Sc2ccccc21 | 6 | 2 | -7 | 10 | / | /
Cc1cc(NC(=O)CSc2nc(-c3ccc(Cl)cc3)cs2)no1 | 40* | 0 | 15 | -7 | 7 | -12
CCOC(=O)C(=O)Nc1ccc([N+](=O)[O-])cc1OC | -12 | -1 | -7 | 2 | / | /
Cc1ccc2nc(-c3cccnc3SCC(=O)N3c4ccccc4CC3C)[nH]c2c1 (centres undefined) | 28* | 2 | 8 | -3 | 30* | -6
CN1CCN(c2nc(-c3ccccn3)nc3ccccc23)CC1 | 63* | 1 | -6 | 7 | 5 | -2
Cc1cccc(/C=N/NC(=O)c2cc3c(s2)-c2ccccc2CC3)c1 | 132* | 3 | 9 | -7 | -4 | 5
CCCOc1cccc(-c2nnc(N)s2)c1 | 33* | 5 | -10 | 8 | -6 | 5
Cc1ccn2cc(CCNS(=O)(=O)c3ccc([N+](=O)[O-])cc3)nc2c1 | -5 | -3 | -10 | 4 | / | /
NC(=O)c1ccccc1NC(=O)c1cccc(C(=O)Nc2ccccc2C(N)=O)n1 | 35* | 3 | 11 | / | 36* | 4
Cc1ccc(NC(=O)CCn2c(=S)oc3ccccc32)cc1 | 43* | 1 | -4 | 9 | 55* | 1
COc1ccc(NC(=S)Nc2ccc3nc(C)c(C)nc3c2)cc1 | -1 | 1 | 1 | 1 | / | /
CCCSC1=N/C(=C\C=C\c2ccco2)C(=O)S1 | -1 | 1 | 5 | 25 | / | /
N#Cc1c2ncn(CC(=O)c3ccc(Br)cc3)c(=O)c2c2n1CCC2 | 29* | 5 | 8 | 1 | 136* | 5
c1cc2ccc3ccc(-n4cnnn4)c4ccc(c1)c2c34 | 34* | 2 | 27 | 0 | 35* | 22
Cc1c(C(=O)NCc2ccc3c(c2)OCO3)sc2nc(-c3ccc(F)cc3)cn12 | 37* | -1 | -5 | -2 | 8 | 4
Cc1ccccc1NC(=O)CSc1nc2scc(C)c2c(=O)[nH]1 | 4 | 0 | -16 | -4 | / | /
COc1ccc2c(c1)[nH]c1c(=O)n(Cc3ccco3)cnc12 | 37* | 2 | 5 | -3 | -2 | -13
O=C(Nc1ccc(S(=O)(=O)N2CCC(C(=O)NC3CCCCC3)CC2)cc1)c1ccco1 | 38* | -1 | -2 | 1 | 34* | 0
O=C1NC(=Nc2ccc3ccccc3c2)S/C1=C/c1ccco1 | 9 | 4 | 2 | 28 | / | /
O=[N+]([O-])c1cccc(/C=N/Nc2nc(NCc3ccccc3)nc(N3CCOCC3)n2)c1 | 49* | -2 | 11 | -11 | 71* | 0
COc1ccc(-c2cc(C(=O)NCc3ccc(Cl)cc3)no2)cc1OC | -3 | 2 | 13 | 7 | / | /
Cc1ccccc1NC(=S)N=Nc1c(O)n(C)c2ccc(S(=O)(=O)N3CCOCC3)cc12 | 42* | 1 | -1 | 5 | 15 | 9
CN(C)C(=O)/C(=C/c1cn(-c2ccccc2)nc1-c1cccc([N+](=O)[O-])c1)NC(=O)c1ccccc1 | -6 | 0 | -7 | 2 | / | /
Cc1ccc2nc(-c3cccc(NC(=O)c4ccc5c(c4)OCCO5)c3)oc2c1 | 35* | 3 | 19 | -2 | 23 | 7
SMILES | EBNA-1 inhibitor | Fh CTSL1 inh | ZTA DNA inh | HCV NS3 hel inh | EBNA-1 confirm | ZTA counter trip
COc1ccc(NC(=O)C(CC(=O)O)Cc2ccccc2)cc1 (centres undefined) | 12 | 1 | 7 | 7 | / | /
O=S1(=O)N=C(N(CCO)/N=C/c2ccc(Br)cc2)c2ccccc21 | 32* | -8 | -7 | -6 | 22 | 9
CC(=O)NC(=S)Nc1cccc2c(C)cc(C)nc12 | 6 | -2 | 2 | 4 | / | /
Cc1ccccc1OCCn1cc(/C=C(\C#N)C(=O)NCc2ccco2)c2ccccc21 | 34* | 2 | -4 | 5 | 51* | 4
Cc1ccccc1-c1nc(CN2CCC(C(=O)NCc3cccnc3)CC2)c(C)o1 | -3 | -4 | -6 | -12 | / | /
Cn1nnnc1SCc1ccc(C(=O)Nc2ccc(Br)cc2)cc1 | 39* | 1 | 7 | 0 | 18 | 1
COc1ccc(-c2nn(CCC(=O)O)cc2/C=C2\SC(N)=NC2=O)cc1 | -6 | 6 | -2 | 0 | / | /
O=C(Nc1ccc2oc(-c3ccccc3)nc2c1)c1ccccc1F | 35* | 4 | 12 | -5 | -3 | -2
COc1ccc(NC(=O)CCC(=O)c2cccs2)cc1S(=O)(=O)Nc1ccc(Cl)cc1 | 34* | -3 | 16 | -11 | 17 | 0
Cc1ccc2oc(-c3cccc(NC(=O)Cc4cccs4)c3)nc2c1 | 34* | 4 | 7 | 6 | 14 | -3
COCCNc1c2c(c(C#N)c3nc4ccccc4n13)CCCC2 | 7 | 2 | 19 | -3 | / | /
O=C(CCn1c(=S)oc2ccccc21)Nc1ccc(F)cc1 | 48* | -1 | 7 | 3 | 19 | 2
CCOC(=O)CSc1nc2sc3c(c2c(=O)[nH]1)CCCC3 | -15 | 1 | -9 | -3 | / | /
O=c1[nH]cc(S(=O)(=O)N2CCN(c3cccc(C(F)(F)F)c3)CC2)c(=O)[nH]1 | 31* | 0 | -7 | / | -5 | 4
COc1cccc(N2CC(O)=C(c3nc4ccccc4c(=O)[nH]3)C2=N)c1 | 67* | 2 | -17 | 1 | 125* | 1
O=C(Nc1ccc(NC(=O)c2ccccc2O)cc1)Nc1ccc(F)cc1F | 38* | 0 | -8 | -11 | 10 | -9
Cc1nc2c(ccc3nc(NC(=O)C4CC4)sc32)s1 | 10 | -2 | 2 | 5 | / | /
COc1cc(CCC(=O)NCc2ccc(Cl)cc2)cc(OC)c1OC | 1 | 3 | -5 | 0 | / | /
Oc1oc(-c2ccco2)nc1C=Nc1ccccc1 | -6 | 3 | 4 | 4 | / | /
c1ccc(-c2cn3c(n2)-c2ccccc2C3)cc1 | 2 | -2 | -5 | 2 | / | /
COc1ccc(Nc2nc(NCc3ccco3)nc(N)c2[N+](=O)[O-])cc1 | 39* | 1 | 17 | -8 | 12 | 1
